Results: ChEMBL document CHEMBL2150985, “Synthesis and antioxidant activity of 1,3,4-oxadiazole tagged thieno[2,3-d]pyrimidine derivatives” (Eur J Med Chem, 2012)
≈ marks a conversion by molar mass, not a printed value.

Experiments:
Format in all cases: functional
[1] = system: Radical scavenging activity; experiment: Antioxidant activity assessed as inhibition of DPPH free radical production at 25 ug/mL after 30 mins by spectrophotometric analysis relative to control
Procedure, shortened: (§1)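 Test compound in methanol added to 0.004% (w/v) methanolic DPPH at a 1:4 volume ratio. Incubated 30 min at room temperature. Absorbance read against blank at 517 nm.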

[2] = system: Radical scavenging activity; experiment: Antioxidant activity assessed as inhibition of DPPH free radical production at 50 ug/mL after 30 mins by spectrophotometric analysis relative to control; procedure, shortened: as §1
[3] = system: Radical scavenging activity; experiment: Antioxidant activity assessed as inhibition of DPPH free radical production at 75 ug/mL after 30 mins by spectrophotometric analysis relative to control; procedure, shortened: as §1
[4] = system: Radical scavenging activity; experiment: Antioxidant activity assessed as inhibition of DPPH free radical production at 100 ug/mL after 30 mins by spectrophotometric analysis relative to control; procedure, shortened: as §1
[5] = system: Radical scavenging activity; experiment: Antioxidant activity assessed as inhibition of DPPH free radical production after 30 mins by spectrophotometric analysis; procedure, shortened: as §1
[6] = Antioxidant activity assessed as inhibition of nitric oxide free radical production at 25 ug/mL after 150 mins by Griess method relative to control
Procedure, shortened: (§2)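 NO generated from sodium nitroprusside (10 mM) in 0.2 M phosphate buffered saline, pH 7.4, with compound at […]. Incubated 150 min at 25 °C. An aliquot was mixed 1:1 with Griess reagent (1% sulfanilamide, 2% H3PO4, 0.1% naphthylethylenediamine dihydrochloride).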

[7] = Antioxidant activity assessed as inhibition of nitric oxide free radical production at 50 ug/mL after 150 mins by Griess method relative to control; procedure, shortened: as §2
[8] = Antioxidant activity assessed as inhibition of nitric oxide free radical production at 75 ug/mL after 150 mins by Griess method relative to control; procedure, shortened: as §2
[9] = Antioxidant activity assessed as inhibition of nitric oxide free radical production at 100 ug/mL after 150 mins by Griess method relative to control; procedure, shortened: as §2
[10] = Antioxidant activity assessed as inhibition of nitric oxide free radical production after 150 mins by Griess method; procedure, shortened: as §2
[11] = Antioxidant activity assessed as inhibition of H2O2 radical scavenging activity at 25 ug/mL by spectrophotometric analysis relative to control
Procedure, shortened: (§3)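 H2O2 (40 mM) prepared in phosphate buffer, pH 7.4. Compounds at […] in phosphate buffer were added to the H2O2 solution. Absorbance of the mixture was read at 230 nm, and percent H2O2 scavenging was calculated.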

[12] = Antioxidant activity assessed as inhibition of H2O2 radical scavenging activity at 50 ug/mL by spectrophotometric analysis relative to control; procedure, shortened: as §3
[13] = Antioxidant activity assessed as inhibition of H2O2 radical scavenging activity at 75 ug/mL by spectrophotometric analysis relative to control; procedure, shortened: as §3
[14] = Antioxidant activity assessed as inhibition of H2O2 radical scavenging activity at 100 ug/mL by spectrophotometric analysis relative to control; procedure, shortened: as §3
[15] = Antioxidant activity assessed as inhibition of H2O2 radical scavenging activity by spectrophotometric analysis; procedure, shortened: as §3

Row | Compound | inhibition [1] | inhibition [2] | inhibition [3] | inhibition [4] | IC50 [5] | inhibition [6] | inhibition [7] | inhibition [8] | inhibition [9] | IC50 [10] | inhibition [11] | inhibition [12] | inhibition [13] | inhibition [14] | IC50 [15]
1 | Cc1c(-c2nnc(-c3ccc(Cl)cc3)o2)sc2ncnc(Nc3ccc(F)c(Cl)c3)c12 | 63.9% | 67.9% | 71.5% | 76.6% | 19.57 µg/mL (≈ 41.4 µM) | 64.4% | 69.2% | 74.7% | 79.5% | 19.41 µg/mL (≈ 41.1 µM) | 61.9% | 64.5% | 68.2% | 71.9% | 20.18 µg/mL (≈ 42.7 µM)
2 | Cc1c(-c2nnc(-c3ccccc3)o2)sc2ncnc(Nc3ccc(Cl)cc3)c12 | 69.3% | 71.6% | 76.8% | 81.3% | 18.03 µg/mL (≈ 42.9 µM) | 71.3% | 74.8% | 77.1% | 82.9% | 17.54 µg/mL (≈ 41.8 µM) | 61.1% | 63.8% | 68.2% | 71.6% | 20.47 µg/mL (≈ 48.8 µM)
3 | Cc1c(-c2nnc(-c3ccc([N+](=O)[O-])cc3)o2)sc2ncnc(Nc3ccc(Cl)cc3)c12 | 52.7% | 58.2% | 61.4% | 67.8% | 23.7 µg/mL (≈ 51 µM) | 61% | 63.5% | 67.6% | 72.4% | 20.49 µg/mL (≈ 44.1 µM) | 51.4% | 54% | 58.1% | 63.7% | 24.33 µg/mL (≈ 52.3 µM)
4 | Cc1c(-c2nnc(-c3ccccc3)o2)sc2ncnc(Nc3ccc(F)cc3F)c12 | 73.9% | 77.4% | 79.6% | 83.8% | 16.91 µg/mL (≈ 40.1 µM) | 75.2% | 79.5% | 82.6% | 85.4% | 16.61 µg/mL (≈ 39.4 µM) | 63.9% | 65.5% | 69% | 72.5% | 19.57 µg/mL (≈ 46.4 µM)
5 | Cc1c(-c2nnc(-c3ccccc3)o2)sc2ncnc(Nc3ccc(F)c(Cl)c3)c12 | 68.5% | 72.8% | 74.9% | 79.2% | 18.25 µg/mL (≈ 41.7 µM) | 72.9% | 74.1% | 78.2% | 82.4% | 17.14 µg/mL (≈ 39.1 µM) | 60.3% | 63.5% | 67.8% | 70.9% | 20.74 µg/mL (≈ 47.4 µM)
6 | Cc1c(-c2nnc(-c3ccc(Cl)cc3)o2)sc2ncnc(Nc3ccc(Cl)cc3)c12 | 64.7% | 68.4% | 73.8% | 77.5% | 19.31 µg/mL (≈ 42.5 µM) | 68.4% | 70.6% | 74.2% | 79.4% | 18.27 µg/mL (≈ 40.2 µM) | 58.3% | 62.3% | 65.7% | 69.8% | 21.22 µg/mL (≈ 46.7 µM)
7 | Cc1c(-c2nnc(-c3ccc(Cl)cc3)o2)sc2ncnc(Nc3ccc(F)cc3)c12 | 70.6% | 74.2% | 77.8% | 81.9% | 17.7 µg/mL (≈ 40.4 µM) | 71.8% | 76.3% | 79.7% | 83.6% | 17.39 µg/mL (≈ 39.7 µM) | 64.1% | 67.4% | 69.8% | 72.6% | 19.49 µg/mL (≈ 44.5 µM)
8 | Cc1c(-c2nnc(-c3ccc([N+](=O)[O-])cc3)o2)sc2ncnc(Nc3ccc(F)cc3F)c12 | 64.6% | 69.5% | 73.9% | 77.8% | 19.34 µg/mL (≈ 41.5 µM) | 63.6% | 71.4% | 76.2% | 79% | 19.66 µg/mL (≈ 42.2 µM) | 54.4% | 58.1% | 62.8% | 66.2% | 22.98 µg/mL (≈ 49.3 µM)
9 | Cc1c(-c2nnc(-c3ccc(Cl)cc3)o2)sc2ncnc(Nc3ccc(F)cc3F)c12 | 76.4% | 79.7% | 83.3% | 85.8% | 16.35 µg/mL (≈ 35.9 µM) | 78.2% | 83.3% | 84.6% | 86.2% | 15.98 µg/mL (≈ 35.1 µM) | 68.4% | 71.7% | 74.5% | 79.7% | 18.26 µg/mL (≈ 40.1 µM)
10 | O=C1O[C@H]([C@@H](O)CO)C(O)=C1O [ASCORBIC ACID] | 82.7% | 83.5% | 85.5% | 87.2% | 15.11 µg/mL (≈ 85.8 µM) | 84.7% | 86% | 88.3% | 90.4% | 14.75 µg/mL (≈ 83.7 µM) | 76.4% | 78.6% | 82.4% | 86.6% | 16.35 µg/mL (≈ 92.8 µM)
11 | Cc1c(-c2nnc(-c3ccccc3)o2)sc2ncnc(Nc3ccc(F)cc3)c12 | 72.5% | 75.8% | 78.4% | 83.1% | 17.25 µg/mL (≈ 42.8 µM) | 73.1% | 78.1% | 82.4% | 84.9% | 17.1 µg/mL (≈ 42.4 µM) | 66.3% | 69.5% | 71.7% | 74.2% | 18.85 µg/mL (≈ 46.7 µM)
12 | Cc1c(-c2nnc(-c3ccc([N+](=O)[O-])cc3)o2)sc2ncnc(Nc3ccc(F)c(Cl)c3)c12 | 48.6% | 52.9% | 56.6% | 61.9% | 25.69 µg/mL (≈ 53.2 µM) | 53.6% | 56.5% | 60% | 64.3% | 23.3 µg/mL (≈ 48.3 µM) | 45% | 47.4% | 50.4% | 53.6% | 27.76 µg/mL (≈ 57.5 µM)
13 | Cc1c(-c2nnc(-c3ccc([N+](=O)[O-])cc3)o2)sc2ncnc(Nc3ccc(F)cc3)c12 | 59.7% | 64.5% | 68.9% | 72.2% | 20.92 µg/mL (≈ 46.7 µM) | 62% | 66.8% | 70.9% | 73.9% | 20.14 µg/mL (≈ 44.9 µM) | 53.1% | 56.6% | 60% | 64.2% | 23.54 µg/mL (≈ 52.5 µM)
